Test results: ChEMBL document CHEMBL1122228, “1-(Aminomethyl)-6,7-dihydroxytetralin derivatives: synthesis and assessment of dopamine-like effects” (1983)
The source made the active and inactive calls. No cut-off for these calls is given here.

How the values were obtained:
Felis catus [1] = assay: Inhibition of positive chronotropic response induced by stimulation of cardioaccelerator nerve of cat at 1 mg/kg (iv); Inactive; format: functional, organism-based; set-up: dose 1 mg/kg
Summary of the method: (§1)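 Cats of either sex, 4–6 kg, were anesthetized with intraperitoneal pentobarbital sodium (30 mg/kg) and pretreated with atropine sulfate (200 μg/kg) and hexamethonium bromide (10 mg/kg). They were intubated and ventilated, with the chest opened. Bipolar platinum electrodes were placed on the right postganglionic cardioaccelerator nerves, stimulated at 2 Hz for 30 s, 2-ms pulses, supramaximal 20–25 V. Heart rate was recorded. Compounds were given iv up to 1 mg/kg.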

Felis catus [2] = assay: Ability to lower arterial blood pressure in cat at 1.7 umol/kg; format: functional, Artery
Summary of the method: (§2)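 Cats of either sex, 4–6 kg, anesthetized with intraperitoneal pentobarbital sodium (30 mg/kg), intubated and ventilated by respirator. Arterial blood pressure and heart rate were monitored. Test doses ranged from 0.5 to 1.0 mg/kg.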

Felis catus [3] = assay: Ability to lower arterial blood pressure in cat at 3.4 umol/kg; format: functional, Artery; summary of the method: as §2
Felis catus [4] = assay: Active dose range of hypotensive effect in cat; range is 0.008-0.032 uM/kg.; format: functional
Felis catus [5] = assay: Inhibition of positive chronotropic response induced by stimulation of cardioaccelerator nerve of cat at 1 mg/kg (iv); format: functional; summary of the method: as §1

Compound | Activity (Felis catus [1]) | further results
CCN(CC)CC1CCCc2cc(O)c(O)cc21 (stereo unspecified) | inactive | 
CNCC1CCCc2cc(O)c(O)cc21 (stereo unspecified) | inactive | 
Br.CN(C)CC1CCCc2cc(O)c(O)cc21 (stereo unspecified) | inactive | BP (Felis catus [2]): 31.5 mmHg; BP (Felis catus [3]): 34.5 mmHg
CC(C)N(C)CC1CCCc2cc(O)c(O)cc21 (stereo unspecified) | inactive | 
CN1CCc2cccc3c2[C@H]1Cc1ccc(O)c(O)c1-3 [APOMORPHINE] |  | Dose range (Felis catus [4]): 0.032 µM/kg; ED50 (Felis catus [5]): 0.022 µmol/kg
CCCNCC1CCCc2cc(O)c(O)cc21 (stereo unspecified) | inactive | 
CC(C)NCC1CCCc2cc(O)c(O)cc21 (stereo unspecified) | inactive | 
CCNCC1CCCc2cc(O)c(O)cc21 (stereo unspecified) | inactive | 
